Results from ChEMBL document CHEMBL5154713, “Illuminating a Dark Kinase: Structure-Guided Design, Synthesis, and Evaluation of a Potent Nek1 Inhibitor and Its Effects on the Embryonic Zebrafish Pronephros” (J Med Chem, 2022).

Assays:
[1] = biological target: Tyrosine-protein kinase ABL1 (Homo sapiens) (UniProt P00519); experiment: Inhibition of human recombinant ABL (27 to end residues) assessed as residual activity at 1 uM using EAIYAAPFAKKK as substrate incubated for 40 mins in presence of [gamma33P-ATP] by radiometric scintillation counting analysis
Tyrosine-protein kinase ABL1 (Homo sapiens), sequence (P00519 whole entry): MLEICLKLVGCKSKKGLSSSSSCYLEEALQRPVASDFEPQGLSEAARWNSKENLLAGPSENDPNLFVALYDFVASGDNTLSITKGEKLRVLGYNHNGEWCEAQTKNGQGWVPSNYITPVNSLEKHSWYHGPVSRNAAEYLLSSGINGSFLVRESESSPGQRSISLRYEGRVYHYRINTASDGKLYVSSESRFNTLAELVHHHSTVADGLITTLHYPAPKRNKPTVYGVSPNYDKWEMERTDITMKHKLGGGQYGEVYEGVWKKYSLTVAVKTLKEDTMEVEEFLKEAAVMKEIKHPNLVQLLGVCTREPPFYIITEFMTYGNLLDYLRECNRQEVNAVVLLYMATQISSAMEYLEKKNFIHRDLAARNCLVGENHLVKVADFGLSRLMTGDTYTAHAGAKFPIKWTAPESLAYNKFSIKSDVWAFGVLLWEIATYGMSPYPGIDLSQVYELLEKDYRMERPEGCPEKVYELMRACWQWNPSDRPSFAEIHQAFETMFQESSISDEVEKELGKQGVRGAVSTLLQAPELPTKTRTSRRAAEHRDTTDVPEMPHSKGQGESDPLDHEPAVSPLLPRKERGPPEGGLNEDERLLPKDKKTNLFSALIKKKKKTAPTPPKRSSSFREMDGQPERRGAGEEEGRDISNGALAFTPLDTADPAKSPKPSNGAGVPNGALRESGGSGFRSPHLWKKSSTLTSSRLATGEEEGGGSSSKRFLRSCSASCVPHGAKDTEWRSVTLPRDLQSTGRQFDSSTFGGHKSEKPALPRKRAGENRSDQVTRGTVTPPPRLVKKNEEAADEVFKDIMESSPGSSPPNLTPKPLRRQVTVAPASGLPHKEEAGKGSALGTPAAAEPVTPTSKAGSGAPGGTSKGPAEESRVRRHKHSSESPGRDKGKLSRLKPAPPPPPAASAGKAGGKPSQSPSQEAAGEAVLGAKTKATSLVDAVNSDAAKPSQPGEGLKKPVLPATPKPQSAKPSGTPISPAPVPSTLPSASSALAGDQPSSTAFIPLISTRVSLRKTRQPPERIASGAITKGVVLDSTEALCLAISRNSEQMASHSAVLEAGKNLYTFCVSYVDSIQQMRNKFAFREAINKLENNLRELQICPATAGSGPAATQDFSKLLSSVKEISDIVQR
Summary of the method: (§1)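 Commercial radiometric panel of 50 kinases. Each recombinant human kinase was tested at a single compound concentration of 1 μM. ATP was set within 15 μM of the apparent Km for ATP for each kinase. Residual activity is relative to control and is the mean of two independent experiments.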

[2] = biological target: Serine/threonine-protein kinase PLK3 (Homo sapiens) (UniProt Q9H4B4); experiment: Inhibition of recombinant human Plk3 (19 to 301 residues) assessed as residual activity at 1 uM using casein as substrate measured after 40 mins in presence of [gamma33P]ATP by radiometric scintillation counting method relative to control; summary of the method: as §1
Serine/threonine-protein kinase PLK3 (Homo sapiens), sequence (Q9H4B4 whole entry, looked up, the tested form may be a part): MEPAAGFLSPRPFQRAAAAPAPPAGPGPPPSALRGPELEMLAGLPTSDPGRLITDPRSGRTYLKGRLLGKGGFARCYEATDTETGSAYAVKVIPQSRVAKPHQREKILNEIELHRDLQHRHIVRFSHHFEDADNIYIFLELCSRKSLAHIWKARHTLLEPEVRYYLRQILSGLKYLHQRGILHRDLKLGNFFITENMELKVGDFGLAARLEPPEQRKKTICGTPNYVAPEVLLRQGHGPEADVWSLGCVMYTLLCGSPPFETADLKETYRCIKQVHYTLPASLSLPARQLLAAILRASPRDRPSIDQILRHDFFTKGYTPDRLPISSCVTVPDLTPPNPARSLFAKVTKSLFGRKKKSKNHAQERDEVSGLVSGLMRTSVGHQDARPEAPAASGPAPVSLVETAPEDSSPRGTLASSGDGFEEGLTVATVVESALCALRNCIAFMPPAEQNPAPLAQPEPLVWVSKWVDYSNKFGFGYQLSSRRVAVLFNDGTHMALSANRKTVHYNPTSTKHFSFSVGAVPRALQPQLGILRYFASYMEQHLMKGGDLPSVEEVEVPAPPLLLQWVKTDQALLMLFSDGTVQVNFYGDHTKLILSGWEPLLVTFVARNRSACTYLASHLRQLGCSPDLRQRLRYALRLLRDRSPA

[3] = biological target: Calcium/calmodulin-dependent protein kinase kinase 2 (Homo sapiens) (UniProt Q96RR4); experiment: Inhibition of human full length CAMKK2 assessed as residual activity at 1 uM using calmodulin as substrate incubated for 40 mins in presence of [gamma 33P]-ATP by radiometric scintillation counting assay relative to control; summary of the method: as §1
Calcium/calmodulin-dependent protein kinase kinase 2 (Homo sapiens), sequence (Q96RR4 2-588 limits assumed): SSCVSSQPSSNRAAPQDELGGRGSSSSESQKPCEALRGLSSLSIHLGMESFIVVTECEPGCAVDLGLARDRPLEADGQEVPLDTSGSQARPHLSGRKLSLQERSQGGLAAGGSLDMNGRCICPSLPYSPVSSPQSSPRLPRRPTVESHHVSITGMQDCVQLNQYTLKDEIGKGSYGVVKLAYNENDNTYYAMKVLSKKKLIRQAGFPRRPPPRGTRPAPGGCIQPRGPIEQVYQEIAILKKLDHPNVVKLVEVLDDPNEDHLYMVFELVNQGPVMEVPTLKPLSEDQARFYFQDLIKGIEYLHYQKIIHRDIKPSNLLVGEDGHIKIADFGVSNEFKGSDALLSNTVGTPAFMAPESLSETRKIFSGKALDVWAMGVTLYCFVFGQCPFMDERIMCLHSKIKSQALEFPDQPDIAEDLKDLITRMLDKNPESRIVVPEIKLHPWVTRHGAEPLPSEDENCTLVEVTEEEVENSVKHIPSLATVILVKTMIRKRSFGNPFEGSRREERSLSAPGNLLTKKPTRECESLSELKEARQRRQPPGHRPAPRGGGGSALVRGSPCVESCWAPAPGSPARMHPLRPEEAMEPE

[4] = biological target: Tyrosine-protein kinase SYK (Homo sapiens) (UniProt P43405); experiment: Inhibition of recombinant full-length human Syk at 1 uM assessed as residual activity at 1 uM using poly(Glu, Tyr) 4:1 as substrate measured after 40 mins in presence of [gamma33P]ATP by radiometric scintillation counting method relative to control; summary of the method: as §1

Measured: Activity

O=S(=O)(N[C@@H](CO)Cc1c[nH]c2ccccc12)c1ccc(-c2ccnc3[nH]ccc23)cc1
> 75%: all assays above
